Experimental data: ChEMBL document CHEMBL1126047, “Novel non-nucleoside inhibitors of HIV-1 reverse transcriptase. 2. Tricyclic pyridobenzoxazepinones and dibenzoxazepinones” (J Med Chem, 1992)

Legend:
[1] = molecular target: Human immunodeficiency virus type 1 reverse transcriptase (Human immunodeficiency virus 1) (UniProt Q72547); assay: Inhibition of HIV-1 reverse transcriptase at a concentration of 1 uM
How it was run: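 Recombinant p66/p51 heterodimer RT (>95% homogeneous) at 0.5 nM, with poly(rC):oligo(dG) 0.8 µg/mL and 500 nM [3H]dGTP. Compound in DMSO, diluted in buffer; enzyme-started, 1 h at room temperature. TCA/pyrophosphate-precipitated product filtered and counted; inhibition versus no-compound reactions.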

[2] = system: T-cell; assay: In vitro inhibitory activity against HIV-1(IIIB) replication in human T-cells (c8166).; type: functional, cell-based
How it was run: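 CD4+ human T-cell line c8166 infected with HIV-1 IIIB. Syncytia formation scored, with IC50 taken as the concentration giving a 50% reduction in centers of syncytia.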

[3] = molecular target: Human immunodeficiency virus type 1 reverse transcriptase (Human immunodeficiency virus 1, UniProt Q72547); assay: In vitro inhibitory activity against HIV-1 reverse transcriptase.

SMILES	inhibition [1]	IC50 [2]	IC50 [3]
Cc1cccc2c1NC(=O)c1cc(N)ccc1O2	31%		
C=CCN1C(=O)c2cccnc2Oc2ccccc21	40%		
CN1C(=O)c2cccnc2Oc2cc([N+](=O)[O-])ccc21	0%		
COC(=N)c1cc(C)cc2c1N(C)C(=O)c1cccnc1O2	0%		
CCN1C(=O)c2cc(N)cnc2Oc2cc(C)cc(C)c21	93%	0.054 µM	0.027 µM
CCCN1C(=O)c2ccccc2Oc2nc(Cl)ccc21	68%		0.21 µM
CCCN1C(=O)c2cc(N)ccc2Oc2ccc(C)c(C)c21	63%		0.67 µM
Cc1cc2c(c(C(N)=O)c1)N(C)C(=O)c1cccnc1O2	31%		
CN1C(=O)c2ccc(N)cc2Oc2ccccc21	19%		
CCCN1C(=O)c2ccccc2S(=O)(=O)c2ccccc21	31%		
Cc1ccc2c(c1)Oc1ccc(O)cc1C(=O)N2C	58%		0.64 µM
CCCN1C(=O)c2ccccc2[S+]([O-])c2ccccc21 (configuration not stated)	20%		
CCN1C(=O)c2cc(N)ccc2Oc2cc(C)cc(C)c21	95%		0.043 µM
CCN1C(=O)c2cccnc2Oc2cc(C)cc([N+](=O)[O-])c21	85%		0.031 µM
CN1C(=O)c2cccnc2Oc2cc(N)ccc21	0%		
Cc1cc(C)c2c(c1)Oc1ccccc1C(=O)N2C	86%	0.038 µM	0.057 µM
CN1C(=O)c2cc(N)ccc2Oc2ccccc21	73%		0.18 µM
CN1C(=O)c2cccnc2Oc2cccc(C#N)c21	29%		
Cc1cc(C)c2c(c1)Oc1ccc(N)cc1C(=O)N2C	95%		0.02 µM
Cc1cc(C)c2c(c1)Oc1ccccc1C(=O)N2	39%		
Cc1ccc2c(c1)Oc1ccccc1C(=O)N2C	66%		0.6 µM
CCCN1C(=O)c2cc(N)ccc2Oc2cc(C)c(C)cc21	87%		0.165 µM

SMILES	inhibition [1]	IC50 [2]	IC50 [3]
Cc1cccc2c1N(C)C(=O)c1ccccc1O2	36%		
Cc1ccc2c(c1)Oc1ncccc1C(=O)N2C	43%		
CN1C(=O)c2cc(C#N)ccc2Oc2ccccc21	12%		
CCN1C(=O)c2cc([N+](=O)[O-])ccc2Oc2ccccc21	23%		
CCN1C(=O)c2ccccc2Oc2ccccc21	54%		0.56 µM
Cc1cc(CO)c2c(c1)Oc1ncccc1C(=O)N2C	39%		
Cc1ccc2c(c1)Oc1ccc(C#N)cc1C(=O)N2C	69%		0.28 µM
CN1C(=O)c2ccccc2Oc2ccccc21	20%		
COC(=O)c1cc(C)cc2c1N(C)C(=O)c1cccnc1O2	95%		0.022 µM
Cc1cc2c(c(S(C)(=O)=O)c1)N(C)C(=O)c1cccnc1O2	27%		
O=C1c2ccccc2Oc2ccccc2N1O	15%		
CCN1C(=O)c2cccnc2Oc2cccc([N+](=O)[O-])c21	58%		0.343 µM
Cc1cc(C)c2c(c1)Oc1ccc(O)cc1C(=O)N2C	80%	0.088 µM	0.063 µM
CCN1C(=O)c2cccnc2Oc2cc(C)cc(N)c21	73%		0.132 µM
C=CCN1C(=O)c2ccccc2Oc2ccccc21	58%		0.465 µM
CCN1C(=O)c2cccnc2Oc2cc(C)cc(C#N)c21	96%		0.019 µM
CCN1C(=O)c2cccnc2Oc2cccc(N)c21	33%		
CCCN1C(=S)c2ccccc2Oc2ccccc21	46%		2.2 µM
O=C1Nc2ccccc2Oc2ccccc21	30%		
CC(C)N1C(=O)c2ccccc2Oc2ccccc21	73%		0.34 µM
CCN1C(=O)c2cccnc2Oc2cc(C)cc(C)c21	92%		0.029 µM
CC(C)CN1C(=O)c2ccccc2Oc2ncccc21	29%		

SMILES	inhibition [1]	IC50 [2]	IC50 [3]
CCCN1C(=O)c2cccnc2Oc2ncccc21	5%		
CN1C(=O)c2cccnc2Oc2cc(F)ccc21	3%		
CN1C(=O)c2ccccc2Oc2ncccc21	2%		
CN(C)c1ccc2c(c1)Oc1ncccc1C(=O)N2C	34%		
COc1ccc2c(c1)Oc1ncccc1C(=O)N2C	24%		
Cc1ccc2c(c1)Oc1ncc([N+](=O)[O-])cc1C(=O)N2C	0%		
CCCN1C(=O)c2cc(N)ccc2Oc2ccc(C)cc21	53%		
CCN1Cc2ccccc2Oc2ccccc21	12%		
CCN1C(=O)c2ccccc2Oc2nc(Cl)ccc21	35%		
CN1C(=O)c2cccnc2Oc2ccccc21	23%		
CCN1C(=S)c2cccnc2Oc2cc(C)cc(C)c21	82%		0.09 µM
CN1C(=O)c2cc(CN)ccc2Oc2ccccc21	0%		
Cc1cc(N)c2c(c1)Oc1ncccc1C(=O)N2C	53%		1 µM
CCCN1C(=O)c2cc(N)ccc2Oc2cc(C)ccc21	84%		0.13 µM
Cc1cc2c(cc1C)N(C(C)C)C(=O)c1cc(N)cnc1O2	89%		0.045 µM
Cc1cc(C)c2c(c1)Oc1ccc(C#N)cc1C(=O)N2C	77%	0.031 µM	0.05 µM
CN1C(=O)c2ccccc2Oc2nc(Cl)ccc21	21%		
Cc1cc(C)c2c(c1)Oc1ncc(N)cc1C(=O)N2C	92%	0.115 µM	0.046 µM
Cc1cc2c(cc1C)N(C)C(=O)c1cc(N)cnc1O2	72%		0.322 µM
CSCCN1C(=O)c2ccccc2Oc2nc(Cl)ccc21	79%		0.072 µM
CN1C(=O)c2ccccc2Oc2cc(N)ccc21	20%		
Cc1ccc2c(c1)Oc1ncc(N)cc1C(=O)N2C	57%		0.25 µM

SMILES	inhibition [1]	IC50 [2]	IC50 [3]
CNc1ccc2c(c1)C(=O)N(C)c1ccccc1O2	40%		
CCCN1C(=O)c2ccccc2Oc2ccccc21	72%		0.375 µM
Cc1cc(C#N)c2c(c1)Oc1ncccc1C(=O)N2C	88%		0.055 µM
Cc1ccc2c(c1)Oc1ncccc1C(=O)N2	5%		
CON1C(=O)c2ccccc2Oc2ccccc21	36%		
CCCN1C(=O)c2cc(N)ccc2Oc2cccc(C)c21	70%		0.26 µM
CCCN1C(=O)c2cc(N)ccc2Oc2c(C)cc(C)cc21	52%		0.9 µM
CCN1C(=O)c2cc(N)ccc2Oc2ccc(C)cc21	76%		0.24 µM
CCN1C(=O)c2cc(N)ccc2Oc2cccc(C)c21	90%		0.06 µM
Cc1ccc2c(c1)Oc1ccc(N)cc1C(=O)N2C	96%		0.03 µM
Cc1cc2c(c([N+](=O)[O-])c1)N(C)C(=O)c1cccnc1O2	85%		0.023 µM
CCCN1C(=O)c2cccnc2Oc2ccccc21	31%		
Cc1cc2c(c(C(=O)O)c1)N(C)C(=O)c1cccnc1O2	0%		
CCN1C(=O)c2cc(N)ccc2Oc2ccccc21	82%		0.145 µM
Cc1cc(C)c2c(n1)Oc1ccccc1C(=O)N2C	25%		
CCN1C(=O)c2cccnc2Oc2ccccc21	25%		
CCN1C(=O)c2cc(N)cnc2Oc2cc(C)c(C)cc21	83%		0.071 µM
CCCN1C(=O)c2ccccc2Sc2ccccc21	77%		0.4 µM
CN1C(=O)c2cccnc2Oc2cc(O)ccc21	14%		
